Measured values as given in ChEMBL document CHEMBL3588757, “Structure-based design, synthesis and biological testing of piperazine-linked bis-epipodophyllotoxin etoposide analogs” (Bioorg Med Chem, 2015).

How the values were obtained:
Type in all cases: functional
UACC-257 = experiment: Cytotoxicity against human UACC257 cells assessed as cell growth at 50 uM by SRB assay; details: read-out: Activity
MDA-MB-231 [1] = experiment: Cytotoxicity against human MDA-MB-231/ATCC cells assessed as cell growth at 5 uM by SRB assay; details: read-out: Activity
COLO 205 [2] = experiment: Cytotoxicity against human COLO205 cells assessed as cell growth at 0.5 uM by SRB assay; details: read-out: Activity
SNB-19 = experiment: Cytotoxicity against human SNB19 cells assessed as cell growth at 0.005 uM by SRB assay; details: read-out: Activity
HCT-15 [3] = experiment: Cytotoxicity against human HCT15 cells assessed as cell growth at 50 uM by SRB assay; details: read-out: Activity
Procedure, shortened: (§1)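 Measured in the NCI-60 human tumour cell line panel using five-dose testing. Growth was recorded at each dose for each cell line, and a GI50 was derived for each line.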

MOLT-4 = experiment: Cytotoxicity against human MOLT4 cells assessed as cell growth at 50 uM by SRB assay; details: read-out: Activity
RPMI-8226 = experiment: Cytotoxicity against human RPMI8226 cells assessed as cell growth at 5 uM by SRB assay; details: read-out: Activity
NCI-H460 = experiment: Cytotoxicity against human NCI-H460 cells assessed as cell growth at 0.005 uM by SRB assay; details: read-out: Activity
SN12C = experiment: Cytotoxicity against human SN12C cells by SRB assay
Procedure, shortened: (§2)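 NCI-60 panel screen; 5-dose testing giving GI50 per cell line, plus a single 10 µM one-dose test. Method details not given beyond the NCI screen.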

NCI-H23 = experiment: Cytotoxicity against human NCI-H23 cells assessed as cell growth at 0.005 uM by SRB assay; details: read-out: Activity
SK-MEL-2 = experiment: Cytotoxicity against human SK-MEL-2 cells assessed as cell growth at 0.05 uM by SRB assay; details: read-out: Activity
786-0 = experiment: Cytotoxicity against human 786-0 cells assessed as cell growth at 50 uM by SRB assay; details: read-out: Activity
HOP-92 [4] = experiment: Cytotoxicity against human HOP92 cells assessed as cell growth at 0.5 uM by SRB assay; details: read-out: Activity; procedure, shortened: as §1
HL-60(TB) = experiment: Cytotoxicity against human HL-60(TB) cells assessed as cell growth at 0.5 uM by SRB assay; details: read-out: Activity; procedure, shortened: as §1
SF-539 = experiment: Cytotoxicity against human SF539 cells assessed as cell growth at 0.05 uM by SRB assay; details: read-out: Activity
ACHN [5] = experiment: Cytotoxicity against human ACHN cells by SRB assay
LOX IMVI [6] = experiment: Cytotoxicity against human LOXIMVI cells assessed as cell growth at 0.5 uM by SRB assay; details: read-out: Activity
DU-145 = experiment: Cytotoxicity against human DU145 cells assessed as cell growth at 50 uM by SRB assay; details: read-out: Activity; procedure, shortened: as §1
CCRF-CEM = experiment: Cytotoxicity against human CCRF-CEM cells by SRB assay
TK-10 = experiment: Cytotoxicity against human TK10 cells assessed as cell growth at 0.5 uM by SRB assay; details: read-out: Activity
ACHN [7] = experiment: Cytotoxicity against human ACHN cells assessed as cell growth at 0.05 uM by SRB assay; details: read-out: Activity
UACC-62 = experiment: Cytotoxicity against human UACC62 cells assessed as cell growth at 5 uM by SRB assay; details: read-out: Activity
MDA-MB-468 [8] = experiment: Cytotoxicity against human MDA-MB-468 cells by SRB assay; procedure, shortened: as §2
SF-268 [9] = experiment: Cytotoxicity against human SF268 cells assessed as cell growth at 0.05 uM by SRB assay; details: read-out: Activity
SF-268 [10] = experiment: Cytotoxicity against human SF268 cells by SRB assay; procedure, shortened: as §2
M14 = experiment: Cytotoxicity against human M14 cells by SRB assay; procedure, shortened: as §2
K562 = experiment: Relative resistance, ratio of IC50 for etoposide-resistant human K/VP.5 cells to IC50 for human K562 cells
SNB-75 = experiment: Cytotoxicity against human SNB75 cells assessed as cell growth at 5 uM by SRB assay; details: read-out: Activity
NCI-H522 = experiment: Cytotoxicity against human NCI-H522 cells assessed as cell growth at 0.05 uM by SRB assay; details: read-out: Activity
UO-31 = experiment: Cytotoxicity against human UO31 cells assessed as cell growth at 0.005 uM by SRB assay; details: read-out: Activity
KM12 = experiment: Cytotoxicity against human KM12 cells assessed as cell growth at 0.005 uM by SRB assay; details: read-out: Activity
HOP-62 = experiment: Cytotoxicity against human HOP62 cells assessed as cell growth at 50 uM by SRB assay; details: read-out: Activity; procedure, shortened: as §1
U-251 = experiment: Cytotoxicity against human U251 cells assessed as cell growth at 0.005 uM by SRB assay; details: read-out: Activity
MDA-MB-435 [11] = experiment: Cytotoxicity against human MDA-MB-435 cells assessed as cell growth at 0.005 uM by SRB assay; details: read-out: Activity
HCT-15 [12] = experiment: Cytotoxicity against human HCT15 cells assessed as cell growth at 0.005 uM by SRB assay; details: read-out: Activity; procedure, shortened: as §1
HOP-92 [13] = experiment: Cytotoxicity against human HOP92 cells assessed as cell growth at 0.005 uM by SRB assay; details: read-out: Activity; procedure, shortened: as §1
COLO 205 [14] = experiment: Cytotoxicity against human COLO205 cells assessed as cell growth at 0.05 uM by SRB assay; details: read-out: Activity
MDA-MB-468 [15] = experiment: Cytotoxicity against human MDA-MB-468 cells assessed as cell growth at 0.05 uM by SRB assay; details: read-out: Activity
LOX IMVI [16] = experiment: Cytotoxicity against human LOXIMVI cells assessed as cell growth at 0.005 uM by SRB assay; details: read-out: Activity
SK-MEL-28 = experiment: Cytotoxicity against human SK-MEL-28 cells assessed as cell growth at 5 uM by SRB assay; details: read-out: Activity
MDA-MB-435 [17] = experiment: Cytotoxicity against human MDA-MB-435 cells by SRB assay; procedure, shortened: as §2
MDA-MB-231 [18] = experiment: Cytotoxicity against human MDA-MB-231/ATCC cells assessed as cell growth at 0.5 uM by SRB assay; details: read-out: Activity
[19] = read-out: LC50 (the source's name)
[20] = read-out: pLC50 (the source's name) (converted)

COc1cc([C@@H]2c3cc4c(cc3[C@@H](NC(=O)CN3CCN(CCCCCCN5CCN(CC(=O)N[C@@H]6c7cc8c(cc7[C@@H](c7cc(OC)c(O)c(OC)c7)[C@H]7C(=O)OC[C@@H]76)OCO8)CC5)CC3)[C@H]3COC(=O)[C@H]23)OCO4)cc(OC)c1O
growth at 50 µM (UACC-257): 41% | growth at 5 µM (MDA-MB-231 [1]): 79% | growth at 0.5 µM (COLO 205 [2]): 60% | growth at 0.005 µM (SNB-19): 97% | growth at 50 µM (HCT-15 [3]): 60% | growth at 50 µM (MOLT-4): 5% | growth at 5 µM (RPMI-8226): -1% | growth at 0.005 µM (NCI-H460): 100% | GI50 (SN12C; read-out: GI50): 1.31 µM | CC50 (SN12C; [19]): > 50 µM | TGI (SN12C; read-out: TGI): > 50 µM | GI50 (SN12C; read-out: pGI50 (converted)): 1.32 µM | CC50 (SN12C; [20]): > 50.1 µM | TGI (SN12C; read-out: pTGI (converted)): > 50.1 µM | growth at 0.005 µM (NCI-H23): 102% | growth at 0.05 µM (SK-MEL-2): 100% | growth at 50 µM (786-0): -10% | growth at 0.5 µM (HOP-92 [4]): 69% | growth at 0.5 µM (HL-60(TB)): 60% | growth at 0.05 µM (SF-539): 96% | GI50 (ACHN [5]; read-out: GI50): 22.3 µM | CC50 (ACHN [5]; [19]): > 50 µM | TGI (ACHN [5]; read-out: TGI): > 50 µM | GI50 (ACHN [5]; read-out: pGI50 (converted)): 22.4 µM | CC50 (ACHN [5]; [20]): > 50.1 µM | TGI (ACHN [5]; read-out: pTGI (converted)): > 50.1 µM | growth at 0.5 µM (LOX IMVI [6]): 61% | growth at 50 µM (DU-145): 7% | GI50 (CCRF-CEM; read-out: GI50): 0.253 µM | CC50 (CCRF-CEM; [19]): > 50 µM | TGI (CCRF-CEM; read-out: TGI): > 50 µM | GI50 (CCRF-CEM; read-out: pGI50 (converted)): 0.251 µM | CC50 (CCRF-CEM; [20]): > 50.1 µM | TGI (CCRF-CEM; read-out: pTGI): > 50.1 µM | growth at 0.5 µM (TK-10): 89% | growth at 0.05 µM (ACHN [7]): 98% | growth at 5 µM (UACC-62): 29% | GI50 (MDA-MB-468 [8]; read-out: GI50): 1.72 µM | CC50 (MDA-MB-468 [8]; [19]): 50 µM | TGI (MDA-MB-468 [8]; read-out: TGI): 12.3 µM | GI50 (MDA-MB-468 [8]; read-out: pGI50 (converted)): 1.74 µM | CC50 (MDA-MB-468 [8]; [20]): > 50.1 µM | TGI (MDA-MB-468 [8]; read-out: pTGI (converted)): 12.3 µM | growth at 0.05 µM (SF-268 [9]): 100% | GI50 (SF-268 [10]; read-out: GI50): 1.38 µM | CC50 (SF-268 [10]; [19]): > 50 µM | TGI (SF-268 [10]; read-out: TGI): > 50 µM | GI50 (SF-268 [10]; read-out: pGI50 (converted)): 1.38 µM | CC50 (SF-268 [10]; [20]): > 50.1 µM | TGI (SF-268 [10]; read-out: pTGI (converted)): > 50.1 µM | GI50 (M14; read-out: GI50): 2.31 µM | CC50 (M14; [19]): > 50 µM | TGI (M14; read-out: TGI): 22.1 µM | GI50 (M14; read-out: pGI50 (converted)): 2.29 µM | CC50 (M14; [20]): > 50.1 µM | TGI (M14; read-out: pTGI (converted)): 21.9 µM | Ratio IC50 (K562): 21.5 | growth at 5 µM (SNB-75): 22% | growth at 0.05 µM (NCI-H522): 99% | growth at 0.005 µM (UO-31): 94% | growth at 0.005 µM (KM12): 103% | growth at 50 µM (HOP-62): -22% | growth at 0.005 µM (U-251): 102% | growth at 0.005 µM (MDA-MB-435 [11]): 91% | growth at 0.005 µM (HCT-15 [12]): 90% | growth at 0.005 µM (HOP-92 [13]): 88% | growth at 0.05 µM (COLO 205 [14]): 99% | growth at 0.05 µM (MDA-MB-468 [15]): 89% | growth at 0.005 µM (LOX IMVI [16]): 98% | growth at 5 µM (SK-MEL-28): 56% | GI50 (MDA-MB-435 [17]; read-out: GI50): 7.52 µM | CC50 (MDA-MB-435 [17]; [19]): > 50 µM | TGI (MDA-MB-435 [17]; read-out: TGI): > 50 µM | GI50 (MDA-MB-435 [17]; read-out: pGI50 (converted)): 7.59 µM | CC50 (MDA-MB-435 [17]; [20]): > 50.1 µM | TGI (MDA-MB-435 [17]; read-out: pTGI (converted)): > 50.1 µM | growth at 0.5 µM (MDA-MB-231 [18]): 97%
